Redox H2O2 prof = compounds producing H2O2 with reducing agent – biochemical, NIH compound library profiling, artefact control for MLSCN library redox annotation, primary screen. DTT-dependent redox cycling H2O2, phenol red/HRP absorbance; 100% = 100 µM peroxide control, 0% = buffer. activation, % at 10 µM. actives 0.03% (n = 200,000);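 active = activation of at least 50% relative to the plate's high and low controls in the primary single-dose screen; inactive = activation below 50%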;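 note: compound incubated with DTT at 0.8 mM final as the reducing agent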
Autophagy HCS = autophagy modulation, high-content screen | MEF GFP-LC3 puncta imaging; test concentration mostly 10 µM | calls only at 10 µM (by protocol) | actives 0.98% (n = 190,000) | AID 463193;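 active = percentage of spot-positive cells more than 3 SD above its plate mean, without a fluorescence outlier flag or 80% toxicity; inconclusive = no clear call, values can overlap the other calls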
Dynein cargo inh = dynein cargo transport inhibition; 3617.4 mouse cells, GR-EGFP nuclear translocation imaging; test concentration mostly 20 µM; stimulated with dexamethasone, 1 µM; hits give low values; z-score, hits read low; actives 0.47% (n = 220,000);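 active = plate z-score of nuclear minus cytoplasmic receptor signal below a set negative limit, without overly bright fluorescence or cell loss, cut at about -3.5 in these data, passing the limit was not always enough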;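 note: z-score of nuclear minus cytoplasmic ring GR-EGFP intensity difference per well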
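medium = tetracycline-free induction medium containing charcoal-stripped FBS | probe or stimulus = dexamethasone, 1.0 µM final | timing = 48 h induction, then 1 h compound, then 30 min agonist, 37 °C | detection = automated 10x imaging of fixed Hoechst-stained cells | read-out basis = nuclear versus cytoplasmic GR-EGFP signal, averaged per well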
ROMK primary = modulators of human ROMK potassium channel. P48048. Tet-inducible ROMK, thallium flux fluorescence; actives lie on both sides. B-score at 10 µM. actives 2% (n = 130,000);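 active = signal ratio slope over the read window, or its plate-corrected B-score, at least 3 SD from the plate mean, either direction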;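 note: B-score of the F/F0 ratio slope over 7 to 12 s after thallium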
Target sequence (P48048 whole entry, looked up): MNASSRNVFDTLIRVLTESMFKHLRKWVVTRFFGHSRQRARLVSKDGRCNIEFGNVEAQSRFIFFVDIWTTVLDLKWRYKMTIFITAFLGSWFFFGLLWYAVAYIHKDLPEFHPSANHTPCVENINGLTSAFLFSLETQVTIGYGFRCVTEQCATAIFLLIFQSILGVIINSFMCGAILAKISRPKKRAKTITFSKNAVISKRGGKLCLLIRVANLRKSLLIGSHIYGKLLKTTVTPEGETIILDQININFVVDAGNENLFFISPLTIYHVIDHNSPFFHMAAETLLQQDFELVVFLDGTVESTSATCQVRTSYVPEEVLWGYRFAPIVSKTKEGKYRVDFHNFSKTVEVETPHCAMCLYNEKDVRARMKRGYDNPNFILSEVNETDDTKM
KCC2 mod = modulates chloride dependent transport by human KCC2. Q9H2X9. KCC2 cells, thallium flux FluoZin-2 fluorescence. B-score of Tl+ flux slope (higher = more flux/activation; lower = inhibition) at 10 µM. actives 2.2% (n = 190,000). AID 1456;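 active = thallium flux slope and its plate-corrected score both differing from the plate sample mean at a set confidence after two filtering rounds, in either direction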;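 note: slope of fluorescence scaled to starting intensity during 10 to 20 s after thallium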
ROMK hit retest = retested hit modulating human ROMK potassium channel. shares compounds with ROMK primary. ROMK thallium flux, fluorescence ratio; hits give low values. normalized thallium flux (F/F0 slope) at 10 µM. actives 54% (n = 3,000);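 active = Flux at 10 µM at least 3 SD below or above vehicle control mean in one or both replicates; inconclusive = no clear call, values can overlap the other calls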
Numbers stand for hits; . = inactive; ? = inconclusive; / = not tested or not shown; + = active, no number. An excerpt weighted towards active compounds, which were near 4.1% of everything screened.

SMILES	Redox H2O2 prof	Autophagy HCS	Dynein cargo inh	ROMK primary	KCC2 mod	ROMK hit retest
Cn1cccc1-c1cc(C(=O)N/N=C/c2cccc(O)c2)[nH]n1	.	.	.	.	/	/
Cc1c(/C(O)=C2\C(=O)C(=O)N(CCN(C)C)C2c2ccccc2)cnn1-c1ccccc1 (stereo unspecified)	/	/	.	/	.	.
COc1ccc(/C=N/NC(=O)c2csc(-n3nc(C)cc3C(F)(F)F)n2)cc1	.	.	.	/	.	.
COc1ccc(S(=O)(=O)Nc2ccc(F)c(F)c2)cc1Cl	.	.	.	-3.2	.	0.059
CC1Cc2ccccc2N1C(=O)CSc1nccc(=O)[nH]1 (stereo unspecified)	.	.	.	.	.	/
CCOC(=O)N1CCN(C(=O)COc2ccc(Cl)c(C)c2)CC1	.	.	.	-3.6	.	0.058
CS(=O)(=O)N1CCc2cc(-c3csc(NC(=O)Cc4cccs4)n3)ccc21	.	.	.	/	.	0.068
O=C(Nc1ccccc1)Nc1ccc(F)c([N+](=O)[O-])c1	.	.	.	/	.	?
Cc1cc(C(=O)N2CCCC(C(=O)c3cc(F)ccc3F)C2)c(C)o1 (stereo unspecified)	.	.	.	/	/	/
COc1ccc(/C(C)=C2\SC(=S)N(CCC(=O)O)C2=O)cc1	.	.	.	3.1	/	.
C=CCN(c1ccccc1)S(=O)(=O)c1ccc(Cl)c(C(=O)OCC(=O)c2[nH]c(C)c(C(C)=O)c2C)c1	.	.	.	/	.	/
CC1CCC2C(=O)N(c3ccc(Cc4ccncc4)cc3)C(=O)C2C1 (stereo unspecified)	.	.	.	-3.12	.	?
Cc1ccc(C#CC[N+]2(CC#Cc3ccc(C)cc3)CCCCC2)cc1	.	.	.	-5.1	.	0.056
COc1cc2c(cc1OC)-c1c(OC)c(OC)cc3ccnc(c13)C2=O	.	.	.	-3.4	.	0.054
NCCCNc1ccc([N+](=O)[O-])cc1C(F)(F)F	.	.	.	-8.3	.	0.066
CC(NC(=O)N(Cc1ccccc1)Cc1ccc2c(c1)OCO2)(C(F)(F)F)C(F)(F)F	.	.	.	/	.	/
CC1(C)C2C(Cl)(Cl)C2(C)c2ccccc2N1C=O (stereo unspecified)	/	/	.	/	.	/
COc1ccc(Cn2nnnc2C(c2ccccc2Cl)N2CCN(C3CCCC3)CC2)cc1 (stereo unspecified)	.	.	.	-4.85	/	0.0505
O=C(c1nn2c(C(F)(F)F)cc(-c3cccs3)nc2c1Br)N1CCCc2ccccc21	.	.	.	.	.	/
O=C(CSc1nnc(NC(=O)c2ccc(S(=O)(=O)N3CCOCC3)cc2)s1)Nc1ccccc1C(F)(F)F	.	.	.	.	.	/
CC(C)c1ccc2c(c1)CCC1C(C)(CN)CCCC21C (stereo unspecified)	/	/	.	/	.	0.04
CCOC1=C/C(=C/c2c(N)n3nc(-c4ccccc4)sc3nc2=O)C=CC1=O	.	.	.	-3.5	.	0.044
CCOc1ccc2ncc(S(=O)(=O)c3ccccc3)c(N3CCN(c4ccc(OC)cc4)CC3)c2c1	.	.	.	/	.	/
COc1cc(C(=O)N2CCN(c3ncnc4sc(C)c(C)c34)CC2)cc(OC)c1OC	.	.	.	/	.	.
O=C(/C=C/c1ccc(F)cc1)N1CCN(S(=O)(=O)/C=C/c2ccccc2)CC1	.	.	.	3	.	.
SMILES	Redox H2O2 prof	Autophagy HCS	Dynein cargo inh	ROMK primary	KCC2 mod	ROMK hit retest
COc1cc(C(=O)NCCCNc2nc3cc(C)c(C)cc3cc2C#N)cc(OC)c1OC	.	.	.	.	.	/
CC(=O)c1ccc(N2CCN(C(=S)NCCCN(C)C)CC2)cc1	.	.	.	.	.	/
CCOc1ccccc1C1C(C(=O)OC)=C(N)OC2=C1C(=O)CCC2 (stereo unspecified)	.	.	.	/	.	.
CC(C)(C)NCC(O)COc1c(F)cc(Br)cc1F (stereo unspecified)	.	.	.	.	.	/
Cc1ccc(C2C3=C(CCCC3=O)N=C3c4ccccc4C(=O)C32)cc1 (stereo unspecified)	.	.	.	.	.	/
COc1ccc(C(=O)NNC(=O)CSc2nnc(C)n2C)cc1	.	.	.	.	.	/
COc1ccccc1OCCn1c(C(C)O)nc2ccccc21 (stereo unspecified)	.	.	.	-4.94	.	0.0657
CCOC(=O)c1[nH]c2ccccc2c1NC(=S)Nc1cccc(C)c1	.	.	.	.	.	.
Cc1nn(-c2cccc(C(F)(F)F)c2)c(=O)c2noc(C)c12	/	/	.	/	.	/
COc1ccc(CC(=O)NNC(=O)CSc2nc(C)c(C)c(=O)[nH]2)cc1	.	.	.	.	.	/
CCn1cc(S(=O)(=O)N2CCN(Cc3ccc(F)cc3)CC2)cn1	.	.	.	-23	.	.
Cc1cc(Cl)n2ncc(-c3ccccc3)c2n1	/	/	.	/	.	0.063
CC(c1ccccc1)N1C(=O)CC(Sc2ncccc2C(=O)O)C1=O (stereo unspecified)	.	.	.	0.9	.	.
O=C(Cn1c(-c2ccccn2)nc2ccccc21)N/N=C/c1cccnc1	/	/	.	.	.	/
O=c1cc(CSc2nnc(-c3cccs3)n2Cc2ccccc2)nc2sc3ccccc3n12	.	.	.	/	.	0.064
COCCCNC(=O)Cn1nc(-c2ccccc2OC)ccc1=O	.	.	.	/	.	/
CC(Sc1ccccc1)C(=O)NN=C1CCCCCC1 (stereo unspecified)	.	.	.	.	.	/
O=C(NNC1=C(C(=O)C(F)(F)F)CCC1)c1cccc(Cl)c1	.	.	.	5.8	/	.
Cc1ccc(S(=O)(=O)N2CCOCC2)cc1C(=O)c1nccn1C	.	.	.	.	.	/
Nc1nc(C23CC4CC(CC(C4)C2)C3)[nH]c(=O)n1	/	/	.	/	.	/
CCCn1c2ccccc2c2nc3ccccc3nc21	.	.	.	/	.	/
O=C(NCCc1c[nH]c2ccccc12)c1cnccn1	.	.	.	.	.	/
Cc1sc2nc(CN3CCN(c4ccc(O)cc4)CC3)[nH]c(=O)c2c1C	/	/	.	/	.	/
Cc1nn(Cc2ccccc2)c(C)c1NC(=O)CCCn1nc([N+](=O)[O-])cc1C	.	.	.	.	.	/
Cc1cc(Cl)ccc1OC(C)C(=O)Nc1ccccc1N1CCOCC1 (stereo unspecified)	.	+	.	/	.	?
O=S(=O)(c1ccc(Oc2ccc(Cl)cc2)c(S(=O)(=O)N2CCCCC2)c1)N1CCCCC1	.	.	.	/	.	0.064
